# Source: PubChem BioAssay (Johns Hopkins Ion Channel Center)
# KCNQ1 inh: human KCNQ1 channel inhibition | CHO-K1 KCNQ1, FluxOR thallium flux fluorescence; active compounds read high | B-score at 10 µM | 310,000 tested, 1.3% active | AID 2642;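 active = compounds whose thallium flux B-score, printed positive for inhibition, exceeds three library SD while starting fluorescence stays within three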;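 note: channel opened by potassium depolarization with thallium stimulus after 20 min compound exposure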
# KCNK9 inh: inhibitors of human KCNK9 two-pore domain potassium channel; Q9NPC2; HEK293 KCNK9, FluxOR thallium flux fluorescence; active compounds read low; B-score at 10 µM; 310,000 tested, 1.2% active; AID 488922;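 active = ratio B-score over 3 SD below the library mean, with starting fluorescence within 5 SD of its mean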;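 note: negative B-score means less thallium flux so channel inhibition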
# KCNQ1 act: potentiates or activates the human KCNQ1 potassium channel | 310,000 tested, 0.35% active | B-score at 10 µM | P51787 | CHO-K1 KCNQ1, thallium flux FluxOR fluorescence; active compounds read high;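 active = fluorescence ratio B-score, a plate-corrected score, at least three library SD, with initial intensity B-score within 5 SD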
#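 Schedule – 37 °C overnight plating, 90-min dark dye load, 20-min compound pretreatment · System – stable KCNQ1 CHO-K1 line · Probe or stimulus – thallium- and potassium-containing depolarizing buffer · Measured by – kinetic FluxOR fluorescence, 10 s baseline plus 110 s post-stimulus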
# hERG protect: hERG (human) protection from proarrhythmic block | Q12809 | activation (rescue from dofetilide block), less the hit threshold, % at 10 µM | CHO-hERG, FluxOR thallium flux, dofetilide IC70 present | 310,000 tested, 0.51% active;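 active = activation above the mean of controls blocked by dofetilide plus 5 SD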;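 note: thallium influx through hERG after potassium depolarization seen as dye fluorescence rise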
# KCNK3 inh: human KCNK3 channel inhibition, primary screen; CHO-KCNK3 thallium flux, FluxOR fluorescence; active compounds read low; B-score at 10 µM; 340,000 tested, 0.84% active; AID 602410;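 active = B-score under library mean minus 4 SD, starting fluorescence ratio at most library mean plus 5 SD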;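 note: more negative B-score means stronger inhibition of thallium flux through KCNK3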
# Target sequence (O14649 whole entry, looked up): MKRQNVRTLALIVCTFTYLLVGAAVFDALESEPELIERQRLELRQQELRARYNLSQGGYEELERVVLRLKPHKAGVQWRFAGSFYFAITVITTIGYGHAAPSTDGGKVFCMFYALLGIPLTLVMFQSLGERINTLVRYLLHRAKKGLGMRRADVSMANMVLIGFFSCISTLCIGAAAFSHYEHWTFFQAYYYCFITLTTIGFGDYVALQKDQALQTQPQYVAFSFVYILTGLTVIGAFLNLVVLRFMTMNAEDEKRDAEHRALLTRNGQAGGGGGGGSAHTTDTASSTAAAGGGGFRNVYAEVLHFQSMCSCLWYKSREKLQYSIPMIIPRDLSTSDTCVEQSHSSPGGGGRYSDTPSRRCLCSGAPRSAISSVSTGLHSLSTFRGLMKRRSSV
# KCNK9 block conf: confirmation of human KCNK9 potassium channel inhibitors; HEK293 KCNK9 cells, FluxOR thallium flux fluorescence; AID 492992; inhibition, % at 10 µM; 4,900 tested, 43% active; shares compounds with KCNK9 inh;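 active = thallium signal inhibited by more than 5 SD of the compound-free buffer control wells, on both duplicate plates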;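 note: 0% = assay buffer control wells without compound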
# Kir21 sel: tests whether KCNK9 modulators also affect mouse Kir2.1; Kir2.1 cells, FluxOR thallium flux fluorescence; shares compounds with KCNK9 inh; 4,900 tested, 4% active; AID 492993; inhibition, % at 10 µM;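 active = thallium signal drop more than 5 SD beyond the mean of the no-compound control wells, seen in both duplicate plates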;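 note: signal is fluorescence rise after thallium addition divided by baseline fluorescence; plate controls were assay buffer only for no effect and full block by chlorpromazine control for full effect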
# HEK293 Tl ctr: second counter-screen for KCNK9 modulators: effect in non-induced cells. shares compounds with KCNK9 inh. non-induced KCNK9-HEK293, FluxOR thallium flux. inhibition, % at 10 µM. 4,900 tested, 40% active;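 active = thallium signal drop beyond 5 SD of the untreated control mean, on both duplicate plates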;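 note: plate controls were buffer only IC0 wells for no effect and SID17386958 at its maximal inhibitory level for full effect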
# * marks the source's active call; other numbers are inactive results; i = inactive; . = no result shown. In the library only some 3.1% were active in any assay of this set; here they are far more common.
SMILES,KCNQ1 inh,KCNK9 inh,KCNQ1 act,hERG protect,KCNK3 inh,KCNK9 block conf,Kir21 sel,HEK293 Tl ctr
CNc1c(NS(=O)(=O)c2ccc(Cl)cc2)c(=O)oc2ccccc12,i,i,i,-11,i,.,.,.
Fc1ccc(C2c3[nH]c4ccccc4c3CCN2CCCn2cccn2)cc1 (configuration not stated),i,i,i,-15,i,.,.,.
O=C(Nc1sc2c(c1C(=O)NCc1ccco1)CCCC2)c1ccc2c(c1)OCO2,i,-10*,i,-4,i,42%*,i,i
Cc1ccc(S(=O)(=O)c2nc(-c3ccccc3Cl)oc2N(C)C)cc1,i,i,i,-2,i,.,.,.
COc1ccc(CCNC(=S)Nc2ccc(C(C)C)cc2)cc1,i,i,i,-9,i,.,.,.
N#Cc1cc(N)ccc1Sc1ccc(Cl)cc1,i,-8.5*,i,-6,i,38%*,i,32%*
CN(C)c1ccc(N=c2sc3ccccc3n2C)cc1,i,i,i,-1,i,i,i,i
Clc1ccc(CSc2ccc(-c3ccccn3)nn2)cc1,i,i,i,-11,i,.,.,.
CN1CCC(OC(=O)C23CCC(C)(C(=O)O2)C3(C)C)CC1 (configuration not stated),i,i,i,0,i,.,.,.
Cc1cccc(-n2cnc3c(c2=O)c2nc4ccccc4nc2n3Cc2ccco2)c1,i,i,i,-10,i,.,.,.
Cc1cccc(C)c1NC(=O)C(NC=O)c1ccc(Cl)cc1 (configuration not stated),i,i,i,-7,i,.,.,.
COc1ccc(NS(=O)(=O)c2ccc3nc(COc4ccc(Cl)c(C)c4)[nH]c3c2)cc1,i,i,i,-3,i,.,.,.
Cc1ccc(NS(=O)(=O)c2c(C)nc3sccn3c2=O)cc1C,i,i,i,-14,i,.,.,.
COc1ccc(NC(=O)CN(Cc2ccco2)Cc2ccco2)cc1S(=O)(=O)N1CCCCC1,.,.,.,.,i,.,.,.
C/C(=N/OC(=O)c1ccccc1Br)c1ccc(C)cc1,i,-12*,i,-11,i,58%*,i,34%*
O=C(Nc1cccc2ccccc12)c1cn(-c2ccccc2)nc1-c1cccs1,i,-10*,i,-12,-9.5*,50%*,i,24%*
CC(NC(=O)CCc1nc2cc(S(=O)(=O)N3CCOCC3)ccc2n1C)c1ccc(S(N)(=O)=O)cc1 (configuration not stated),i,i,i,-5,i,.,.,.
CC(CCc1ccccc1)NCC(O)COc1ccccc1 (configuration not stated),i,i,i,-17,i,.,.,.
Fc1ccccc1OCC1CCCN(Cc2nc(CC3CC3)no2)C1 (configuration not stated),i,i,i,-9,i,i,i,i
Cn1c(C(=O)NCc2cccs2)cc2c(=O)n(C)c3ccccc3c21,i,i,i,-7,i,.,.,.
O=C(COC(=O)c1ccccc1NC(=O)c1ccccc1)c1cccc([N+](=O)[O-])c1,i,-14*,i,-11,i,69%*,i,32%*
COc1c2ccccc2c(OC)c2ccccc12,i,i,i,-14,i,.,.,.
C=CCC1(CC=C)CCCN1C(=O)c1cc(COc2cccc(C(F)(F)F)c2)on1,i,i,i,-12,i,i,i,i
O=C(CSc1nc2ccc(NC(=O)CSc3nnnn3-c3ccccc3)cc2s1)Nc1ccccc1,i,i,i,0,i,.,.,.
COc1ccc(CNC(=O)c2cccc(-c3ccc(C)c4ccccc34)n2)cc1,i,i,i,-11,i,i,i,i
SMILES,KCNQ1 inh,KCNK9 inh,KCNQ1 act,hERG protect,KCNK3 inh,KCNK9 block conf,Kir21 sel,HEK293 Tl ctr
COc1ccc(C(=O)Oc2ccc3ccc(=O)oc3c2)cc1,i,-13*,i,-3,i,64%*,i,27%*
CCc1ccc(NC(=O)N2CCN(C(=O)C3CCCO3)CC2)cc1 (configuration not stated),i,i,i,-6,i,.,.,.
CCC1CN(C(=O)NCc2cccc(OC)c2)c2ccccc2O1 (configuration not stated),i,i,i,-2,i,i,i,i
O=C1OC(Oc2ccccc2)(c2ccccc2)c2ccccc21 (configuration not stated),i,-10*,i,-16,i,52%*,i,48%*
O=C(Cn1nc(-c2ccccc2)ccc1=O)Nc1ccc(N2CCN(C(=O)c3cccs3)CC2)cc1,i,i,i,3,i,.,.,.
O=c1cc(-c2ccccc2)oc2ccc(Cl)cc12,.,.,.,.,i,.,.,.
O=[N+]([O-])c1cccc(C2(O)COc3ccccc3O2)c1 (configuration not stated),i,i,i,-4,i,.,.,.
O=c1oc2cc(O)ccc2cc1S(=O)(=O)c1ccccc1,i,i,i,-9,i,.,.,.
CC1=CC(=C(C#N)c2nc3ccccc3s2)C=C(C)N1c1ccc(F)cc1,i,i,i,-2,i,.,.,.
CCn1cc(C2=NC(CC(C)C)CO2)c2ccccc21 (configuration not stated),i,i,i,-12,i,i,i,i
O=C(NCCc1ccccc1)c1cccs1,i,i,i,-9,i,.,.,.
CCN(CC)S(=O)(=O)c1cccc(NC(=O)CCSc2ccc(Cl)cc2)c1,i,i,i,-11,i,i,i,i
